Active and inactive are the calls of the source. The calls are words filed in the database; no cut-off is given here.
Columns and labels:
[1] = Binding affinity to Mycobacterium tuberculosis CYP142A1 by UV-visible spectrophotometry; settings: read-out: Kd(app)
Procedure, shortened: (§1)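 Spectral titration of each P450 with steroid solubilised in methyl β-cyclodextrin. Ligand-induced low-spin/high-spin shifts were followed in the Soret region and at ~650 nm to assign binding type. Absolute spectra of the P450–steroid complexes were also examined.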

[2] = tested on: Mycobacterium tuberculosis; assay: Binding affinity to Mycobacterium tuberculosis CYP142A1 assessed as type 1 binding mode at 0.05 to 0.2 uM by UV-visible spectrophotometry; procedure, shortened: as §1
[3] = tested on: Mycobacterium tuberculosis; assay: Activity of Mycobacterium tuberculosis CYP124A1 assessed as relative apparent turnover number at 50 uM incubated for 1 hr at 25 degC by GC-MS method relative to cholesterol
[4] = molecular target: T1, Steroid C26-monooxygenase (Mycobacterium tuberculosis, UniProt P9WPP1); assay: Activity of Mycobacterium tuberculosis CYP125A1 assessed as relative apparent turnover number at 50 uM incubated for 1 hr at 25 degC by GC-MS method relative to cholesterol
T1 sequence (P9WPP1 whole entry): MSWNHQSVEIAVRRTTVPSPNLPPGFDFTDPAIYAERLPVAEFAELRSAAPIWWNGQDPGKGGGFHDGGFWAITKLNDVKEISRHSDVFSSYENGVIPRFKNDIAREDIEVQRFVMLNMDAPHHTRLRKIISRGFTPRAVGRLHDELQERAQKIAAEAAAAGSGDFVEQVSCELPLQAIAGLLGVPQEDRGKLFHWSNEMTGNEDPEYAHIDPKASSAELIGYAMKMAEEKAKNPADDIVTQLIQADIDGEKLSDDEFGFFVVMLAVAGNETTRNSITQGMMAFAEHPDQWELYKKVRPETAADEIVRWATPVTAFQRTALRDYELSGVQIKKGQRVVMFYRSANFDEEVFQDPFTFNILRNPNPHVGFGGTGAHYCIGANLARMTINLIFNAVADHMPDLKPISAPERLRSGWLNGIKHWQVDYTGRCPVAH

[5] = tested on: Mycobacterium tuberculosis; assay: Binding affinity to Mycobacterium tuberculosis CYP124A1 assessed as type 1 binding mode at 0.05 to 0.2 uM by UV-visible spectrophotometry; procedure, shortened: as §1
[6] = tested on: Mycobacterium tuberculosis; assay: Activity of Mycobacterium tuberculosis CYP124A1 assessed as apparent turnover number at 50 uM incubated for 1 hr at 25 degC by GC-MS method
Procedure, shortened: (§2)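 Each P450 (250 nM) was incubated with 50 μM substrate, 5 μg catalase, 50 μg/mL ferredoxin, 0.16 U/mL ferredoxin-NADP+ reductase, and an NADPH-regenerating system (1 mM glucose-6-phosphate, 2.4 U/mL G6P dehydrogenase, 5 mM MgCl2, 800 μM NADP+). Buffer was 50 mM potassium phosphate pH 7.5, 25 °C, 1 h. Quenched with HCl, extracted into hexanes, TMS-derivatised, GC-MS. Controls lacked P450 or NADPH.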

[7] = molecular target: T1, Steroid C26-monooxygenase; assay: Activity of Mycobacterium tuberculosis CYP125A1 assessed as apparent turnover number at 50 uM incubated for 1 hr at 25 degC by GC-MS method; procedure, shortened: as §2
[8] = molecular target: T1, Steroid C26-monooxygenase; assay: Binding affinity to Mycobacterium tuberculosis CYP125A1 by UV-visible spectrophotometry; settings: read-out: Kd(app); procedure, shortened: as §1
[9] = molecular target: T1, Steroid C26-monooxygenase; assay: Binding affinity to Mycobacterium tuberculosis CYP125A1 assessed as type 1 binding mode at 0.05 to 0.2 uM by UV-visible spectrophotometry; procedure, shortened: as §1
[10] = tested on: Mycobacterium tuberculosis; assay: Binding affinity to Mycobacterium tuberculosis CYP124A1 assessed as type 1a binding mode at > 0.05 to 0.2 uM by UV-visible spectrophotometry; procedure, shortened: as §1

Q: With CC=C(C)CCC[C@@H](C)[C@H]1CC[C@H]2[C@@H]3CC=C4C[C@@H](O)CC[C@]4(C)[C@H]3CC[C@]12C (mixture of isomers) as the compound, how does the Kd [1] read?
A: The Kd was 160 nM.

Q: What about the Activity [2] of the same compound?
A: Its Activity is “Active”.

Q: What about the Activity [3] of the same compound?
A: The Activity was 22.4%.

Q: And the Activity [4]?
A: The Activity was 29.9%.

Q: What about the Activity [5] of the same compound?
A: Its Activity is “Active”.

Q: And the Kcat(app) [6]?
A: The Kcat(app) was 0.005 s⁻¹.

Q: What about the “Kcat(app)” value [7] of the same compound?
A: Its value is 0.135 s⁻¹.

Q: And the Kd [8]?
A: Its Kd is 450 nM.

Q: And the Activity [9]?
A: Its Activity is “Active”.

Q: What about the Activity [10] of the same compound?
A: The Activity was “Active”.

From ChEMBL document CHEMBL2046332, “Substrate analog studies of the ω-regiospecificity of Mycobacterium tuberculosis cholesterol metabolizing cytochrome P450 enzymes CYP124A1, CYP125A1 and CYP142A1” (Bioorg Med Chem, 2012)
